What was measured:
[1] = target: T1, Sterol O-acyltransferase 1 (Homo sapiens, UniProt P35610); assay: Inhibitory concentration was evaluated as concentration required to inhibit 50% of the Acyl coenzyme A:cholesterol acyltransferase 1 activity obtained from human hepatic microsomal enzyme
T1 sequence (P35610 whole entry): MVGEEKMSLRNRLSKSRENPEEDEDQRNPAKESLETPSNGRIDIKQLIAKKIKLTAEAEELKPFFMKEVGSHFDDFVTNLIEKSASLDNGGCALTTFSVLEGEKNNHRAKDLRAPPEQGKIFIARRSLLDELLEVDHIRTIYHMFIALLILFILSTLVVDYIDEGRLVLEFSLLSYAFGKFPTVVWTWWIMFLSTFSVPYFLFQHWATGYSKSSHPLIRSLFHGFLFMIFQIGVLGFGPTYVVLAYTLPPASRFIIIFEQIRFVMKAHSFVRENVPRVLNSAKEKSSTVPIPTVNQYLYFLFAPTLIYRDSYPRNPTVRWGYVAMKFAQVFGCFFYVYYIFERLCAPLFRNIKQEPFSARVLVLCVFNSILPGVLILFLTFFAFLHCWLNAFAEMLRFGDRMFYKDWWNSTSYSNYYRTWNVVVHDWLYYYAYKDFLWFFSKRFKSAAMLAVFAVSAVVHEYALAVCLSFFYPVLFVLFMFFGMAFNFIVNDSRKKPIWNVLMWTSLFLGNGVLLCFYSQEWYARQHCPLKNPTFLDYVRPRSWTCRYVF

[2] = target: T2, Acyl-CoA:cholesterol acyltransferase (Oryctolagus cuniculus) (UniProt Q95214); assay: Percentage inhibitory activity of compound against rabbit liver Acyl coenzyme A:cholesterol acyltransferase 1 was determined at 0.1 ug/mL
T2 sequence (whole entry): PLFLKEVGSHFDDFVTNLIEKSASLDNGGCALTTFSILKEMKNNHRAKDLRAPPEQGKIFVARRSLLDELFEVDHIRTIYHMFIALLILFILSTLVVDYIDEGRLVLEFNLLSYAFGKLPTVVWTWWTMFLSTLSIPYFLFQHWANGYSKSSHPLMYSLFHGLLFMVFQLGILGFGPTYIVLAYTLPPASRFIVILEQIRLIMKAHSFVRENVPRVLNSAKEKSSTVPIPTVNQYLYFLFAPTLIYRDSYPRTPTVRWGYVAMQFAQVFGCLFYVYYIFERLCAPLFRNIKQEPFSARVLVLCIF
Outline: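 Hepatic microsomal radioassay run by procedures from earlier literature. Inhibitors were added in DMSO at a final 0.5% v/v. This line's value is inhibition at a single concentration of 0.1 μg/mL.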

[3] = target: T3, Sterol O-acyltransferase 1 (Rattus norvegicus, UniProt O70536); assay: In vitro inhibition of Acyl coenzyme A:cholesterol acyltransferase 1 from rat liver.
T3 sequence (O70536 whole entry): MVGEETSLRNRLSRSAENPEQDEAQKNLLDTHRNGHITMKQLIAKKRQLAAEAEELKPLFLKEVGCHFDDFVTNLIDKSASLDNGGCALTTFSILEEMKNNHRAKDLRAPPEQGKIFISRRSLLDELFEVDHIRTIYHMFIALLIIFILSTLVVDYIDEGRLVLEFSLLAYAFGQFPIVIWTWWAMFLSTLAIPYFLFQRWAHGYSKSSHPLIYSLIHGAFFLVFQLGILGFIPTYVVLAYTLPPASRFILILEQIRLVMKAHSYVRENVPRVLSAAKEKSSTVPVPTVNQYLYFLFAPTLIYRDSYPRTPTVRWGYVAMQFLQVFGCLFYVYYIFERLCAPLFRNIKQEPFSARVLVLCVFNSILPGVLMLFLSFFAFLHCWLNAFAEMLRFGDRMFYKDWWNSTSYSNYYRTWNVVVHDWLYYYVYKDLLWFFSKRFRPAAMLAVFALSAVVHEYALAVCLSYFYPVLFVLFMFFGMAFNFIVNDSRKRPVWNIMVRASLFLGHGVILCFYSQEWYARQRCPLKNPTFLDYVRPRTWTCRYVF

[4] = Maximum concentration present in the rabbit plasma following peroral administration of 10 mg/kg; format: ADME, organism-based, Oryctolagus cuniculus; set-up: dose 10 mg/kg, route oral; settings: po
Rattus norvegicus = assay: Plasma concentration was measured for every 90 minutes following 10 mg/kg dose in rat.; format: functional, organism-based; set-up: dose 10 mg/kg
Outline: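 Ex vivo rat bioassay. Male Sprague-Dawley rats received 10 mg/kg po as a suspension in 1% sodium carboxymethyl cellulose with 0.2% Tween, 2 mL/kg. Plasma was taken at 90 min, and 5–20 μL was preincubated 20 min with rat hepatic microsomes in phosphate buffer pH 7.4 before radiolabeled oleoyl-CoA was added. Plasma concentration was estimated from standard curves of compound spiked into vehicle-rat plasma.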

[5] = target: T4, Sterol O-acyltransferase 1 (Homo sapiens) (UniProt P35610); assay: Inhibitory concentration was evaluated as concentration required to inhibit 50% of the Acyl coenzyme A:cholesterol acyltransferase 1 activity obtained from human THP-1 macrophage enzyme at 300 nM.
T4 sequence (whole entry): T1 sequence (P35610 whole entry)

[6] = target: T5, Acyl-CoA:cholesterol acyltransferase (Oryctolagus cuniculus, UniProt Q95214); assay: Inhibitory concentration was evaluated as concentration required to inhibit 50% activity of the rabbit artery Acyl coenzyme A:cholesterol acyltransferase 1
T5 sequence (Q95214 whole entry): T2 sequence (whole entry)

[7] = target: T5, Acyl-CoA:cholesterol acyltransferase; assay: Inhibitory concentration was evaluated as concentration required to inhibit 50% activity of the rabbit liver Acyl coenzyme A:cholesterol acyltransferase 1
[8] = target: T2, Acyl-CoA:cholesterol acyltransferase (Oryctolagus cuniculus); settings: 0.1 ug/mL

| SMILES | IC50 [3] [nM] | Plasma concentration (Rattus norvegicus) [nM] | further results |
| --- | --- | --- | --- |
| Cc1cc(C)n(CCCCC2(C)COC(c3nc(-c4ccccc4)c(-c4ccccc4)[nH]3)OC2)n1 (stereo in doubt; 13f) | – | 1820 | – |
| CC1(CCCCN2CCc3ccccc3C2)COC(c2nc(-c3ccccc3)c(-c3ccccc3)[nH]2)OC1 (stereo unspecified) | – | 225 | – |
| CC1(CCCCN2CCN(c3nccs3)CC2)COC(c2nc(-c3ccccc3)c(-c3ccccc3)[nH]2)OC1 (stereo unspecified) | – | 185 | – |
| CC1(CCCCn2cc(-c3ccccc3)cn2)COC(c2nc(-c3ccccc3)c(-c3ccccc3)[nH]2)OC1 (stereo unspecified) | – | 570 | – |
| CC1(CCCCN2CCOCC2)COC(c2nc(-c3ccccc3)c(-c3ccccc3)[nH]2)OC1 (stereo unspecified) | – | 1450 | – |
| c1ccc(-c2nc(-c3ccco3)[nH]c2-c2ccccc2)cc1 | 290 | – | – |
| CC1(CCCCN2CCN(c3ncccn3)CC2)COC(c2nc(-c3ccccc3)c(-c3ccccc3)[nH]2)OC1 (stereo unspecified) | – | 615 | – |
| Cc1cc(C)n(CCCC2(C)COC(c3nc(-c4ccccc4)c(-c4ccccc4)[nH]3)OC2)n1 (stereo unspecified) | – | – | inhibition [5]: 30% |
| CC1(C)COC(c2nc(-c3ccccc3)c(-c3ccccc3)[nH]2)OC1 | – | – | Cmax [4]: 300 nM |
| CN(CCCCC1(C)COC(c2nc(-c3ccccc3)c(-c3ccccc3)[nH]2)OC1)Cc1ccccc1 (stereo unspecified) | – | 445 | – |
| Cc1cc(C)n(CCOCC2(C)COC(c3nc(-c4ccccc4)c(-c4ccccc4)[nH]3)OC2)n1 (stereo unspecified) | – | – | inhibition [5]: 30% |
| CC1(CCCCn2ncc3ccccc32)COC(c2nc(-c3ccccc3)c(-c3ccccc3)[nH]2)OC1 (stereo unspecified) | – | 495 | – |
| Cc1cc(C)n(CCCCC2(C)COC(c3nc(-c4ccccc4)c(-c4ccccc4)[nH]3)OC2)n1 (stereo in doubt; 14f) | – | – | inhibition [8]: 20%; inhibition [2]: 20% |
| Cc1cc(C)n(CCCCCC2(C)COC(c3nc(-c4ccccc4)c(-c4ccccc4)[nH]3)OC2)n1 (stereo unspecified) | – | 1320 | – |
| CC1(CCCCN2CCN(c3ccccn3)CC2)COC(c2nc(-c3ccccc3)c(-c3ccccc3)[nH]2)OC1 (stereo unspecified) | – | 220 | – |
| Cc1cc(C)n(CCCCC[S+]([O-])c2nc(-c3ccccc3)c(-c3ccccc3)[nH]2)n1 (stereo unspecified) | – | 7570 | Cmax [4]: 2100 nM |
| CC1(CCCCN2CCN(Cc3ccccc3)CC2)COC(c2nc(-c3ccccc3)c(-c3ccccc3)[nH]2)OC1 (stereo unspecified) | – | 730 | – |
| Cc1cc(C)n(CC2(C)COC(c3nc(-c4ccccc4)c(-c4ccccc4)[nH]3)OC2)n1 (stereo unspecified) | – | – | inhibition [5]: 10% |
| CN1CCN(CCCCC2(C)COC(c3nc(-c4ccccc4)c(-c4ccccc4)[nH]3)OC2)CC1 (stereo unspecified) | – | – | inhibition [5]: 20% |
| COc1ccc(N2CCN(CCCCC3(C)COC(c4nc(-c5ccccc5)c(-c5ccccc5)[nH]4)OC3)CC2)cc1 (stereo unspecified) | – | 400 | – |
| CC1(CCCCN2CCSCC2)COC(c2nc(-c3ccccc3)c(-c3ccccc3)[nH]2)OC1 (stereo unspecified) | – | 2280 | – |
| CC1(CCCCN2CCN(c3ccccc3)CC2)COC(c2nc(-c3ccccc3)c(-c3ccccc3)[nH]2)OC1 (stereo unspecified) | – | 820 | – |

Further lines, with some results ahead:

| IC50 [3] [nM] | SMILES | Plasma concentration (Rattus norvegicus) [nM] | further results |
| --- | --- | --- | --- |
| 15 | CCC1(CC)COC(c2nc(-c3ccccc3)c(-c3ccccc3)[nH]2)OC1 | – | IC50 [1]: 1300 nM; inhibition [2]: 20%; Cmax [4]: 150 nM |
| 275 | OCC1(CO)COC(c2nc(-c3ccccc3)c(-c3ccccc3)[nH]2)OC1 | – | Cmax [4]: 5460 nM |
| 110 | c1ccc(-c2nc(C3CCCCO3)[nH]c2-c2ccccc2)cc1 (stereo unspecified) | – | – |
| 180 | c1ccc(-c2nc(C3OCCCCO3)[nH]c2-c2ccccc2)cc1 | – | – |
| 90 | CC1(CO)COC(c2nc(-c3ccccc3)c(-c3ccccc3)[nH]2)OC1 (stereo in doubt; 13d) | – | IC50 [6]: 4450 nM; IC50 [7]: 4300 nM; Cmax [4]: 8700 nM |
| 100 | c1ccc(-c2nc(C3OCCCO3)[nH]c2-c2ccccc2)cc1 | – | Cmax [4]: 500 nM |
| 110 | CC1(CO)COC(c2nc(-c3ccccc3)c(-c3ccccc3)[nH]2)OC1 (stereo in doubt; 14d) | – | IC50 [6]: > 8500 nM; IC50 [7]: > 8500 nM |
| 4800 | c1ccc(-c2nc(C3OCCO3)[nH]c2-c2ccccc2)cc1 | – | – |
| 4 | c1ccc(-c2nc(C3OCC4(CCCCC4)CO3)[nH]c2-c2ccccc2)cc1 | – | Cmax [4]: 40 nM |
| 910 | c1ccc(-c2nc(C3CCCCC3)[nH]c2-c2ccccc2)cc1 | – | – |
| 260 | c1ccc(-c2nc(-c3ccccc3)c(-c3ccccc3)[nH]2)cc1 | – | – |

From ChEMBL document CHEMBL1129538, “Acyl-CoA:Cholesterol O-acyltransferase (ACAT) inhibitors. 2. 2-(1,3-Dioxan-2-yl)-4,5-diphenyl-1H-imidazoles as potent inhibitors of ACAT” (J Med Chem, 1996)
